Results published in ChEMBL document CHEMBL4673340 (J Med Chem, 2020).
Calls of active or inactive are those of the source. The rule behind the calls is not given here.

Columns and labels:
[1] = molecular target: T1, Poly [ADP-ribose] polymerase 1 (Homo sapiens, UniProt P09874); assay: Inhibition of PARP-1 in human HeLa cells incubated for 18 hrs in presence of H2O2; type: cell-based
[2] = molecular target: T1, Poly [ADP-ribose] polymerase 1; assay: Inhibition of human PARP-1 catalytic domain (662 to 1011 residues) expressed in Escherichia coli BL21(DE3) cells pre-incubated for 30 mins before addition of activated DNA and NAD by fluorescence based assay
NCI-H209 [3] = assay: Antitumor activity against human NCI-H209 cells xenografted in BALB/c nude mouse assessed as tumor relapse at 50 mg/kg, po QD for 5 consecutive days at start of study and again 14 days later and measured after 48 days; type: functional, organism-based; details: time 19.0 day
Outline: (§1)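 Female BALB/c nude mice are implanted subcutaneously with 1 × 10⁷ H209 cells in cold PBS. At ~175 mm³ they are randomized into four groups of 8. TMZ is given orally in 0.5% MC at 10 mL/kg, QD on days 1–5 and 15–19. Caliper tumor volume (0.5ab²) is measured twice weekly and reported as mean ± SEM.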

NCI-H209 [4] = assay: Antitumor activity against human NCI-H209 cells xenografted in BALB/c nude mouse assessed as PR rate at 50 mg/kg, po QD for 5 consecutive days at start of study and again 14 days later; type: functional; details: time 19 day; outline: as §1
NCI-H209 [5] = assay: Antitumor activity against human NCI-H209 cells xenografted in BALB/c nude mouse assessed as inhibition of tumor growth at 50 mg/kg, po QD for 5 consecutive days at start of study and again 14 days later; type: functional, organism-based; details: time 19.0 day; outline: as §1
[6] = Solubility of the compound; type: physicochemical
hERG (KCNH2) = hERG (KCNH2) (Homo sapiens, UniProt Q12809); assay: Inhibition of human ERG activity at 20 uM by functional cellular assay
Chain of hERG (KCNH2) (Q12809 whole entry): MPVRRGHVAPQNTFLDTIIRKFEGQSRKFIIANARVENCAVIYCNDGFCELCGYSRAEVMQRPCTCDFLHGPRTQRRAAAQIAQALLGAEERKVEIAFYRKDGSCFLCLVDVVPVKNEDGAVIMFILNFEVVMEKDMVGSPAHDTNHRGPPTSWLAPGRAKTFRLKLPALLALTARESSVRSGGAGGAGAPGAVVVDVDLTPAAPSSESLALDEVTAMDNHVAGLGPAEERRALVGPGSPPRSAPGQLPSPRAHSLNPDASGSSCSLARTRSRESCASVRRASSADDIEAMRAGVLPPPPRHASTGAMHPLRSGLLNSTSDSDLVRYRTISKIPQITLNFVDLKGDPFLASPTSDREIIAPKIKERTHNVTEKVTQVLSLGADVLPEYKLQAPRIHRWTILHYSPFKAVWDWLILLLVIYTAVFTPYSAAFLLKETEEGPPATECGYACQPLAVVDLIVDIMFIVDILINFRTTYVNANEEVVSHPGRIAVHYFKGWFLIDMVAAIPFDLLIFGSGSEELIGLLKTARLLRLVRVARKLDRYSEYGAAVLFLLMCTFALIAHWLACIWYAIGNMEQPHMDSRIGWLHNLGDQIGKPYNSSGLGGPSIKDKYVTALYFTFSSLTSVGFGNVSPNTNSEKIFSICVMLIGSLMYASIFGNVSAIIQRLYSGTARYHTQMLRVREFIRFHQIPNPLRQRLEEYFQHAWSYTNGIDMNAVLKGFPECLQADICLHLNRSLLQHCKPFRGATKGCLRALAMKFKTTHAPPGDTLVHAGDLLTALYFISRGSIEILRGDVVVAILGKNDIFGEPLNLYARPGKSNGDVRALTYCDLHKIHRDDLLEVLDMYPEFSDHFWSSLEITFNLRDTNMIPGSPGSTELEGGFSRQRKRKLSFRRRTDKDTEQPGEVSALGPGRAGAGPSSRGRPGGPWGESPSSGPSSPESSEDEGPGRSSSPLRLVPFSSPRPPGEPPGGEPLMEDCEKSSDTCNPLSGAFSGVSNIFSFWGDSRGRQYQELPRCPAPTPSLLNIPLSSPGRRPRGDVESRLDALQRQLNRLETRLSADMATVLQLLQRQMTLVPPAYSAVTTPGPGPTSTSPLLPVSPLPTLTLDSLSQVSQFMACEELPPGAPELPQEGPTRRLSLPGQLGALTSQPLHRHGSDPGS

[7] = Clearance in rat at 5 mg/kg, po by LC-MS/MS analysis; type: ADME, organism-based; details: in vivo
[8] = Clearance in mouse liver microsomes; type: ADME, Microsome; details: read-out: CLH
[9] = Oral bioavailability in Sprague-Dawley rat at 5 mg/kg by LC-MS/MS analysis; type: ADME, organism-based; details: in vivo
Outline: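 Pharmacokinetics in Sprague-Dawley rats, three per group. iv 2 mg/kg in 38% DMA in water; po 5 mg/kg. Plasma was protein-precipitated, diluted with water and analysed by LC-MS/MS using an acetonitrile/0.1% formic acid gradient. Values are means of three rats.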

[10] = AUC (0 to 24 hrs) in rat at 5 mg/kg, po by LC-MS/MS analysis; type: ADME, organism-based; parameters: time < 24 hr, route oral, dose 5 mg/kg; details: in vivo
[11] = molecular target: Poly [ADP-ribose] polymerase 2 (Homo sapiens, UniProt Q9UGN5); assay: Inhibition of PARP-2 (unknown origin) pre-incubated for 30 mins before addition of activated DNA and NAD by chemiluminescent assay
Chain of Poly [ADP-ribose] polymerase 2 (Q9UGN5 whole entry): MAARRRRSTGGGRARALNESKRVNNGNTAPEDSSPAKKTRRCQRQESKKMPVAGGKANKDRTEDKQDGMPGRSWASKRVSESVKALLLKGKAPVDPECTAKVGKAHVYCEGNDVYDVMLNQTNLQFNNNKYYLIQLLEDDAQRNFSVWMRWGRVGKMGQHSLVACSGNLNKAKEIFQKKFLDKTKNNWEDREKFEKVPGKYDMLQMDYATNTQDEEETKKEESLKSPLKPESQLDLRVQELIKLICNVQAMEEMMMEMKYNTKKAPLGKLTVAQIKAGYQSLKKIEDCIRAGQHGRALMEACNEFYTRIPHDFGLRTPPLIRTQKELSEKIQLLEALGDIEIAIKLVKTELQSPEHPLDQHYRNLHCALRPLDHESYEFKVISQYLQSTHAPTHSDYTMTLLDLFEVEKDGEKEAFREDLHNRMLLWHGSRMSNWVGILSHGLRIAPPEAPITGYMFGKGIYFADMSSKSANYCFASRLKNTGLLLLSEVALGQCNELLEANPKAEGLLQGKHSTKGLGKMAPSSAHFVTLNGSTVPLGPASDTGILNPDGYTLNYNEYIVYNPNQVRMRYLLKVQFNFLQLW

MDA-MB-436 = assay: Antitumor activity against human MDA-MB-436 cells xenografted in BALB/c nude mouse assessed as inhibition of tumor growth at 25 to 50 mg/kg, po BID for 28 days followed by treatment was interruption and monitored for additional 2 months; type: functional, organism-based; details: dose 25-50 mg/kg, time 28.0 day
Outline: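 Female 8-week-old BALB/c nude mice receive 5 × 10⁶ cells in PBS:Matrigel 1:1 subcutaneously in the right flank. […] Tumors are then monitored 2 more months. Caliper volume V = 0.5ab² is taken twice weekly.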

T1 sequence (P09874 whole entry, the tested form may be a part): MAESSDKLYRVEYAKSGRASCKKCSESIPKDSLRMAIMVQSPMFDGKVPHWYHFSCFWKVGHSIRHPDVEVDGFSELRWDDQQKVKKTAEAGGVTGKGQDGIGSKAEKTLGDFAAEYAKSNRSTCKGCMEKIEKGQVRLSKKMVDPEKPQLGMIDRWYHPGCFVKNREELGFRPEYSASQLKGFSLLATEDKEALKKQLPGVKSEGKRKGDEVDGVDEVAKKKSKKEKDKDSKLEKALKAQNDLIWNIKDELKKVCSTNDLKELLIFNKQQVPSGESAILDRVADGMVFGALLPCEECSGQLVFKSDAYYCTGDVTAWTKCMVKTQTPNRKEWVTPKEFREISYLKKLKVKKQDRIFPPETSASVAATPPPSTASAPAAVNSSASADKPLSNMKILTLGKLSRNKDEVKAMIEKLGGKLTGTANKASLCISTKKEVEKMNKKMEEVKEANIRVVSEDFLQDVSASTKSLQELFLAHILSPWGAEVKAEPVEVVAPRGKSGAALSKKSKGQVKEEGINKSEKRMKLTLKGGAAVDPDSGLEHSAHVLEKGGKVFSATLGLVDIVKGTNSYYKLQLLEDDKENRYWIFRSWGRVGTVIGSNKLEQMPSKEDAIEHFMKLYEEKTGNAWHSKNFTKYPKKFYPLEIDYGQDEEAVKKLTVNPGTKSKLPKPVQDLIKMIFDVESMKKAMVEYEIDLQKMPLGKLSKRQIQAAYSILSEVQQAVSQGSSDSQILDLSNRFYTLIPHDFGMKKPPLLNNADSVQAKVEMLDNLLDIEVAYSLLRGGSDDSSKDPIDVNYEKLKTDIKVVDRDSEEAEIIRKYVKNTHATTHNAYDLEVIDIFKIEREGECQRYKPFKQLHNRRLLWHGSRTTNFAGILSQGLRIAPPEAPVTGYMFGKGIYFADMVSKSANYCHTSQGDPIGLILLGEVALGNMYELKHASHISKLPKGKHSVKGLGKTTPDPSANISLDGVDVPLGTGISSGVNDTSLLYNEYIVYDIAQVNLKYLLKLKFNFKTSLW

Row | EC50 [1] | IC50 [2] | Structure (SMILES) | inhibition at 20 µM (hERG (KCNH2)) | other results
1 | 176 nM |  | CC1(C)CC2=NNC(=O)c3cccc4c3c2c(n4CCO)C1 |  | 
2 | 9.3 nM | 8 nM | O=C1NN=C2CN(S(=O)(=O)C3CC3)Cc3[nH]c4cc(F)cc1c4c32 |  | 
3 | 22 nM | 9.9 nM | NC1(C(=O)N2CC3=NNC(=O)c4cc(F)cc5[nH]c(c3c45)C2)CC1 |  | 
4 | 15.4 nM | 9.8 nM | CC1(C(=O)N2CC3=NNC(=O)c4cc(F)cc5[nH]c(c3c45)C2)CC1 |  | 
5 | 2.7 nM | 4.9 nM | CC1CC2=NNC(=O)c3cc(F)cc4[nH]c(c2c34)C1 (stereo not drawn) |  | IC50 [11]: 1.3 nM
6 | 3.5 nM | 4.7 nM | O=C1NN=C2CN(C(=O)C3(O)CC3)Cc3[nH]c4cc(F)cc1c4c32 |  | 

Continued, compound first:

Row | Structure (SMILES) | EC50 [1] | IC50 [2] | inhibition at 20 µM (hERG (KCNH2)) | other results
7 | CC12CCCN1Cc1[nH]c3cc(F)cc4c3c1C2=NNC4=O (stereo not drawn) | 54.7 nM | 73 nM |  | 
8 | CC1(C)CCc2[nH]c3cc(F)cc4c3c2C1=NNC4=O | 45.5 nM | 28.8 nM |  | 
9 | Cn1nnc2c(C(N)=O)ncn2c1=O [TEMOZOLOMIDE] |  |  |  | Activity (NCI-H209 [3]): inactive; Activity (NCI-H209 [4]): 13%; TGI (NCI-H209 [5]): Active
10 | CCN(CC)CCn1c2c3c4c(cccc41)C(=O)NN=C3CC(C)(C)C2 |  |  | 95% | solubility [6]: Soluble
11 | O=C1NN=C2CN(C(=O)[C@@H]3CCCN3)Cc3[nH]c4cc(F)cc1c4c32 | 11.7 nM | 6.6 nM |  | 
12 | O=C1NN=C2CN(C(=O)C3CC3)Cc3[nH]c4cccc1c4c32 |  |  | 12% | CL/F [7]: 114 mL/min/kg; CLint scaled [8]: 250 mL/min/kg
13 | CN1CC2=NNC(=O)c3cc(F)cc4[nH]c(c2c34)C1 |  |  |  | CLint scaled [8]: 275 mL/min/kg
14 | CC1(C)CC2=NNC(=O)c3cc(F)cc4[nH]c(c2c34)C1 |  |  | 32% | 
15 | CC(C)N1CC2=NNC(=O)c3cccc4[nH]c(c2c34)C1 |  |  | 39% | bioavailability [9]: 19%; CL/F [7]: 114 mL/min/kg; AUC(0-t) at 24 h [10]: 141 ng·h/mL; CLint scaled [8]: 174 mL/min/kg
16 | CC1(C)CC2=NNC(=O)c3cccc4c3c2c(n4CCN2CCCCC2)C1 |  |  | 92% | solubility [6]: Soluble
17 | CN(C)CCn1c2c3c4c(cccc41)C(=O)NN=C3CC(C)(C)C2 |  |  | 77% | solubility [6]: Soluble; IC50 [11]: 0.3 nM
18 | CC1(C)C(C(=O)N2CC3=NNC(=O)c4cc(F)cc5[nH]c(c3c45)C2)C1(C)C | 16.6 nM | 17.9 nM |  | 
19 | O=C(c1cc(Cc2n[nH]c(=O)c3ccccc23)ccc1F)N1CCN(C(=O)C2CC2)CC1 [OLAPARIB] |  |  |  | TGI (MDA-MB-436): Active; bioavailability [9]: 10%
20 | CC1(C)C(=O)C2=NNC(=O)c3cc(F)cc4[nH]c(c2c34)C1=O | 76.1 nM | 13.1 nM |  | 
21 | O=C1NN=C2CN(C(=O)C3(c4ccccc4)CC3)Cc3[nH]c4cc(F)cc1c4c32 | 24.1 nM | 28.1 nM |  | CL/F [7]: 71 mL/min/kg
22 | O=C1NN=C2CCCCc3[nH]c4cc(F)cc1c4c32 |  |  |  | IC50 [11]: 0.7 nM
23 | CC(C)(N)C(=O)N1CC2=NNC(=O)c3cccc4[nH]c(c2c34)C1 |  |  | 43% | 
24 | CC1(C)CC2=NNC(=O)c3cccc4c3c2c(n4CCN2CCCC2)C1 |  |  | 97% | solubility [6]: Soluble
25 | O=C1NN=C2CC(c3ccccc3)Cc3[nH]c4cc(F)cc1c4c32 (stereo not drawn) |  |  |  | IC50 [11]: 1.8 nM
26 | CN(C)CCn1c2c3c4c(cc(F)cc41)C(=O)NN=C3CC(C)(C)C2 |  |  | 73% | solubility [6]: Soluble; IC50 [11]: 0.3 nM
27 | CNCCn1c2c3c4c(cccc41)C(=O)NN=C3CC(C)(C)C2 | 0.5 nM | 7 nM |  | 
28 | CC(C)C1CC2=NNC(=O)c3cc(F)cc4[nH]c(c2c34)C1 (stereo not drawn) |  |  |  | IC50 [11]: 0.7 nM
